In brackets after ≈: the same amount, converted by molar mass.
Assays:
[1] = system: Mycobacterium tuberculosis; test: Bactericidal activity against Mycobacterium tuberculosis assessed as minimum concentration required for anaerobicidal activity; format: functional
In short: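 Minimum anaerobicidal concentration (μM) against non-replicating Mtb. Run multiple times in two independent laboratories, with discrepant results repeated until concordant. Values are averages of multiple measurements ± SD.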

Liver [2] = test: Half life in mouse liver microsome at 5 mg/kg, iv after 24 hrs by LC/MS/MS analysis; format: ADME; details: microsomes
[3] = system: Mycobacterium tuberculosis; test: Antitubercular activity against Mycobacterium tuberculosis; format: functional
In short: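 Whole-cell assay against replicating Mtb, scored as MIC99 in μM. Run multiple times in two independent laboratories, with discrepant results repeated until concordant. Values are averages of multiple measurements ± SD.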

[4] = Solubility of the compound at pH 6.8; format: physicochemical; details: buffer
Liver [5] = test: Intrinsic clearance in mouse liver microsome at 5 mg/kg, iv after 24 hrs by LC/MS/MS analysis; format: ADME; details: microsomes
[6] = Elimination half life in mouse at 5 mg/kg, iv by LC/MS/MS analysis; format: ADME, organism-based; parameters: dose 5 mg/kg, route intravenous; details: in vivo, read-out: beta t1/2 (converted)
In short: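 Single intravenous dose of 5mg/kg, using the supernatant of a centrifuged formulation. Blood was sampled at time points from 1min to 24h after dosing. Plasma was extracted and analysed by LC/MS/MS. Pharmacokinetic parameters, including elimination half-life, came from non-compartmental analysis.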

[7] = Solubility of the compound; format: physicochemical
In short: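 Solubility was measured in buffer at pH 6.8 and reported in μg/mL.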

Row | Compound | Activity [1] [µM] | t1/2 (Liver [2]) [min] | MIC99 [3] [µM] | solubility [4] [µg/mL] | CL (Liver [5]) [µL/min/mg] | half-life [6] [min] | solubility [7] | solubility ([4]; read-out: solubility) [µg/mL]
1 | O=[N+]([O-])c1cn2c(n1)OC[C@@H](NCc1ccc(OC(F)(F)F)cc1F)C2 | 2.5 | 14.5 | 0.12 (≈ 0.0452 µg/mL) | 72 (≈ 191 µM) | 95.6 | – | – | –
2 | O=[N+]([O-])c1cn2c(n1)OC[C@@H](NC(CO)c1ccc(OC(F)(F)F)cc1)C2 (mixture of isomers) | 11 | – | 0.3 | – | – | – | – | –
3 | COc1cc(CO[C@@H]2COc3nc([N+](=O)[O-])cn3C2)ccc1OC(F)(F)F | 4.2 | – | 0.13 (≈ 0.0506 µg/mL) | – | – | – | – | –
4 | CCC(N[C@@H]1COc2nc([N+](=O)[O-])cn2C1)c1ccc(OC(F)(F)F)cc1 (mixture of isomers) | 3.1 | – | 0.36 | – | – | – | – | –
5 | NC(=O)C(N[C@@H]1COc2nc([N+](=O)[O-])cn2C1)c1ccc(OC(F)(F)F)cc1 (mixture of isomers) | 30 | – | 0.41 | – | – | – | – | –
6 | O=[N+]([O-])c1cn2c(n1)OC[C@@H](NCc1ccc(OC(F)(F)F)cc1OC1CC1)C2 | 2 | 9.2 | 0.06 (≈ 0.0249 µg/mL) | 11 (≈ 26.5 µM) | 150.7 | – | – | –
7 | O=[N+]([O-])c1cn2c(n1)OC[C@@H](NCc1ccc(OC(F)(F)F)c(O)c1)C2 | 7.5 | 22.4 | 0.16 (≈ 0.0599 µg/mL) | – | 61.9 | 24 | – | –
8 | O=[N+]([O-])c1cn2c(n1)OC[C@@H](NCc1ccc(OC(F)(F)F)cc1Oc1ccccc1)C2 | 4.4 | 6.4 | 0.06 (≈ 0.027 µg/mL) | 3 (≈ 6.66 µM) | 216.6 | – | – | –
9 | CC(N[C@@H]1COc2nc([N+](=O)[O-])cn2C1)c1ccc(OC(F)(F)F)cc1 (mixture of isomers) | 5.6 | – | 0.44 | – | – | – | – | –
10 | O=[N+]([O-])c1cn2c(n1)OC[C@@H](NCc1ccc(OC(F)(F)F)cc1)C2 | 14 | – | 0.36 (≈ 0.129 µg/mL) | – | – | – | – | –
11 | CCCC(N[C@@H]1COc2nc([N+](=O)[O-])cn2C1)c1ccc(OC(F)(F)F)cc1 (mixture of isomers) | 3.8 | – | 0.27 | – | – | – | – | –
12 | O=[N+]([O-])c1cn2c(n1)OC[C@@H](NCc1ccc(OC(F)(F)F)cc1N1CCOCC1)C2 | 10 | – | 0.15 (≈ 0.0665 µg/mL) | – | – | – | – | –
13 | O=C(c1ccccc1)N(Cc1ccc(OC(F)(F)F)cc1)[C@@H]1COc2nc([N+](=O)[O-])cn2C1 | >50 | – | 8.8 (≈ 4.07 µg/mL) | – | – | – | – | –
14 | CN(Cc1ccc(OC(F)(F)F)cc1)[C@@H]1COc2nc([N+](=O)[O-])cn2C1 | 2.5 | 11 | 0.15 (≈ 0.0558 µg/mL) | 10 (≈ 26.9 µM) | 124.9 | – | – | –
15 | CCCCC(N[C@@H]1COc2nc([N+](=O)[O-])cn2C1)c1ccc(OC(F)(F)F)cc1 (mixture of isomers) | 4.4 | – | 0.15 | – | – | – | – | –
16 | CCCN(Cc1ccc(OC(F)(F)F)cc1)[C@@H]1COc2nc([N+](=O)[O-])cn2C1 | 3.8 | 3.4 | 0.11 (≈ 0.044 µg/mL) | < 2 | 407 | – | – | –
17 | O=[N+]([O-])c1cn2c(n1)OC[C@@H](NCc1ccc(OC(F)(F)F)cc1Br)C2 | 2 | – | 0.09 (≈ 0.0393 µg/mL) | – | – | – | – | –
18 | O=C(c1ccc(Cl)cc1)N(Cc1ccc(OC(F)(F)F)cc1)[C@@H]1COc2nc([N+](=O)[O-])cn2C1 | 7.8 | – | 1.3 (≈ 0.646 µg/mL) | – | – | – | – | –
19 | O=[N+]([O-])c1cn2c(n1)OC[C@@H](NCc1ccc(OC(F)(F)F)cc1OCc1ccccc1)C2 | 7.5 | – | 0.24 (≈ 0.111 µg/mL) | – | – | – | – | –
20 | O=[N+]([O-])c1cn2c(n1)OC[C@@H](NCc1ccc(OC(F)(F)F)cc1O)C2 | 4.4 | 14.3 | 0.09 (≈ 0.0337 µg/mL) | 25 (≈ 66.8 µM) | 96.9 | – | – | –
21 | CC(=O)N(Cc1ccc(OC(F)(F)F)cc1)[C@@H]1COc2nc([N+](=O)[O-])cn2C1 | >50 | – | 50 (≈ 20 µg/mL) | – | – | – | – | –
22 | O=[N+]([O-])c1cn2c(n1)OC[C@@H](OCc1ccc(OC(F)(F)F)c(O)c1)C2 | 8.3 | – | 0.14 (≈ 0.0525 µg/mL) | – | – | – | – | –
23 | O=[N+]([O-])c1cn2c(n1)OC[C@@H](NCc1ccc(OC(F)(F)F)cc1OCC1CC1)C2 | 4.2 | 1.6 | 0.1 (≈ 0.0428 µg/mL) | 6 (≈ 14 µM) | 866.3 | – | – | –

Row | Compound | Activity [1] [µM] | t1/2 (Liver [2]) [min] | MIC99 [3] [µM] | solubility [4] [µg/mL] | CL (Liver [5]) [µL/min/mg] | half-life [6] [min] | solubility [7] | solubility ([4]; read-out: solubility) [µg/mL]
24 | O=[N+]([O-])c1cn2c(n1)OC[C@@H](NCc1ccc(OC(F)(F)F)cc1Cl)C2 | 2.1 | 19.9 | 0.13 (≈ 0.0511 µg/mL) | 30 (≈ 76.4 µM) | 69.7 | – | – | –
25 | O=[N+]([O-])c1cn2c(n1)OC[C@@H](NCc1ccc(OC(F)(F)F)c(Cl)c1)C2 | 4.2 | 13.4 | 0.12 (≈ 0.0471 µg/mL) | – | 103.4 | 258 | – | –
26 | CCC(=O)N(Cc1ccc(OC(F)(F)F)cc1)[C@@H]1COc2nc([N+](=O)[O-])cn2C1 | – | – | – | – | – | – | Insoluble | –
27 | O=CN(Cc1ccc(OC(F)(F)F)cc1)[C@@H]1COc2nc([N+](=O)[O-])cn2C1 | 12.5 | – | 0.79 (≈ 0.305 µg/mL) | – | – | – | – | –
28 | O=[N+]([O-])c1cn2c(n1)OC[C@@H](NCc1ccc(OC(F)(F)F)c(F)c1)C2 | 4.2 | 23.6 | 0.12 (≈ 0.0452 µg/mL) | – | 58.7 | – | – | –
29 | O=[N+]([O-])c1cn2c(n1)OC[C@@H](OCc1ccc(OC(F)(F)F)c(F)c1)C2 | 7.5 | – | 0.17 (≈ 0.0641 µg/mL) | – | – | – | – | –
30 | COc1cc(CN[C@@H]2COc3nc([N+](=O)[O-])cn3C2)ccc1OC(F)(F)F | 2.1 | – | 0.07 (≈ 0.0272 µg/mL) | – | – | – | – | –
31 | O=[N+]([O-])c1cn2c(n1)OC[C@@H](NCc1ccc(OC(F)(F)F)cc1N1CCCCC1)C2 | 11 | – | 0.21 (≈ 0.0927 µg/mL) | – | – | – | – | –
32 | O=[N+]([O-])c1cn2c(n1)OC[C@@H](NC(CCO)c1ccc(OC(F)(F)F)cc1)C2 (mixture of isomers) | 23 | – | 0.13 | – | – | – | – | –
33 | CCNC(=O)N(Cc1ccc(OC(F)(F)F)cc1)[C@@H]1COc2nc([N+](=O)[O-])cn2C1 | 69 | – | 17 (≈ 7.3 µg/mL) | – | – | – | – | –
34 | O=C(c1cccc(Cl)c1)N(Cc1ccc(OC(F)(F)F)cc1)[C@@H]1COc2nc([N+](=O)[O-])cn2C1 | 21 | – | 7.5 (≈ 3.73 µg/mL) | – | – | – | – | –
35 | COC(=O)c1cc(CN[C@@H]2COc3nc([N+](=O)[O-])cn3C2)ccc1OC(F)(F)F | 11 | – | 0.14 (≈ 0.0583 µg/mL) | – | – | – | – | –
36 | O=[N+]([O-])c1cn2c(n1)OC[C@@H](NC(c1ccc(OC(F)(F)F)cc1)c1ncco1)C2 (mixture of isomers) | 7.8 | – | 0.4 | – | – | – | – | –
37 | O=[N+]([O-])c1cn2c(n1)OC[C@@H](OCc1ccc(OC(F)(F)F)cc1)C2 [PRETOMANID] | 8.8 | – | 0.63 (≈ 0.226 µg/mL) | – | – | – | – | –
38 | COc1cc(OC(F)(F)F)ccc1CN[C@@H]1COc2nc([N+](=O)[O-])cn2C1 | 5.2 | – | 0.23 (≈ 0.0893 µg/mL) | – | – | – | – | –
39 | O=[N+]([O-])c1cn2c(n1)OC[C@@H](NC(c1ccc(OC(F)(F)F)cc1)c1ncc[nH]1)C2 (mixture of isomers) | 17 | – | 0.52 | – | – | – | – | –
40 | CN1CCN(c2cc(CN[C@@H]3COc4nc([N+](=O)[O-])cn4C3)ccc2OC(F)(F)F)CC1 | 7.8 | – | 0.17 (≈ 0.0776 µg/mL) | – | – | – | – | –
41 | CN1CCN(c2cc(OC(F)(F)F)ccc2CN[C@@H]2COc3nc([N+](=O)[O-])cn3C2)CC1 | 33 | – | 2.2 (≈ 1 µg/mL) | – | – | – | – | –
42 | CC(C)N(Cc1ccc(OC(F)(F)F)cc1)[C@@H]1COc2nc([N+](=O)[O-])cn2C1 | 11 | 3.2 | 0.34 (≈ 0.136 µg/mL) | < 2 | 433 | – | – | –
43 | O=[N+]([O-])c1cn2c(n1)OC[C@@H](NCc1ccc(OC(F)(F)F)c(Oc3ccccc3)c1)C2 | 3.9 | 9.3 | 0.14 (≈ 0.0631 µg/mL) | – | 149 | – | – | < 2
44 | O=[N+]([O-])c1cn2c(n1)OC[C@@H](NCc1ccc(OC(F)(F)F)c(N3CCOCC3)c1)C2 | 7 | – | 0.15 (≈ 0.0665 µg/mL) | – | – | – | – | –
45 | O=C(c1ccccc1Cl)N(Cc1ccc(OC(F)(F)F)cc1)[C@@H]1COc2nc([N+](=O)[O-])cn2C1 | >50 | – | 5.6 (≈ 2.78 µg/mL) | – | – | – | – | –
